In the library only some 2% were active in any assay of this set; here they are far more common.
HIF act = HIF pathway transcriptional activation; U2OS HRE-luciferase reporter, luminescence; normalized: DMSO 0%, desferrioxamine 100%; activation, % at 7.5 µM (by protocol); actives 0.32% (n = 300,000); AID 1910;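 active = mean activation of at least 10% of the iron chelator positive control signal, with at least half of replicates also reaching 10%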
AI-2 QS modul = modulators of Vibrio harveyi AI-2 quorum sensing system | Vibrio harveyi JMH597 AI-2 luminescence/OD600 ratio, 9 h; hits give low values; strain lacks LuxN and CqsS sensors; 0 = neutral-control median | activity change, % at 7.5 µM | actives 0.4% (n = 300,000) | AID 2094; in the data active = activity change below about -75%, passing the limit was not always enough;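 note: luminescence divided by OD600 gain over 9 h not by final OD600 alone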
ARNT TACC3 PPI = disruptors of human ARNT/TACC3 interaction; AID 623870; Q9Y6A5; inhibition, % at 9.99 µM; actives 0.66% (n = 390,000); AlphaScreen His-ARNT PAS-B/GST-TACC3 binding, luminescence; TACC3 fragment carries E629A point mutation;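 active = mean inhibition of replicates at least 50% and at least half of replicates each reaching 50%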;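 note: 0% = complete ARNT plus TACC3 wells and 100% = ARNT alone without TACC3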
T cruzi inh = blocks replication of Trypanosoma cruzi | T. cruzi beta-gal in NIH3T3, luminescence, 90 h | inhibition, % (no concentration beside the values) | actives 1.4% (n = 300,000);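 active = mean inhibition across valid replicates above about 55%, limit read from the data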;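 note: signal also drops with host cell toxicity which is not excluded here; 0% = plate median of DMSO wells and 100% = zero luminescence signal; higher percent means less beta-gal luminescence so fewer parasites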
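assay system = mouse NIH/3T3 fibroblasts infected with β-gal-expressing T. cruzi Tulahuen C4 | input = 5,000 NIH/3T3 host cells per well | buffer or medium = DMEM plus 2% FBS | timing = 3 h host attachment, then at least 90 h co-culture | measured by = GalScreen luminescence, 60 min | evaluation = luminescence reflecting intracellular parasite burden, expressed as percent inhibition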
Starred values were filed as active, the others as inactive; · = no result shown.

SMILES	HIF act	AI-2 QS modul	ARNT TACC3 PPI	T cruzi inh
Oc1cc(-c2ccc(N3CCCCC3)nc2)cc2cccnc12	·	·	14	·
CC(C)(C)c1ccc(Cn2c(=N)n(CC(O)c3ccco3)c3ccccc32)cc1 (centres undefined)	-7	18	6	60*
NC(=S)N/N=C/c1ccc(-n2nncc2-c2ccc(Cl)cc2)cc1	0	13	·	57*
CC(=O)NC(c1ccc(Cl)cc1)c1ccc2cccnc2c1O (centres undefined)	·	·	27	·
CCOC(=O)C1CCCN(Cc2ccc(OC)cc2OC)C1 (centres undefined)	-1	15	-8	45
Cc1cc(OCCOCCN(C)CCO)cc(C)c1Cl	-1	14	7	37
CCN(CC(O)CON=C1c2ccccc2-c2ccccc21)S(=O)(=O)c1ccc(C)cc1 (centres undefined)	·	17	·	62*
CC1CC(C)CN(S(=O)(=O)c2ccc3c(c2)oc(=O)n3CC(=O)NCCCOC(C)C)C1 (centres undefined)	31*	51	0	-1
O=C(NNC(=S)NC(=O)c1ccco1)c1ccc(F)cc1	0	-104*	6	-14
O=C(CSc1ccc2nnc(-c3ccccn3)n2n1)Nc1ccccc1	0	25	47*	-8
Cc1ccc2c(c1)sc[n+]2Cc1ccccc1	4	-3	-7	55*
O=C(COc1ncnc2ccc(Br)cc12)Nc1ccc(N2CCOCC2)cc1	-1	18	-1	12
Cn1c(=O)[nH]c(=O)c2c1nc(Br)n2CCCSc1nc2ccccc2o1	0	10	-7	63*
CCN(CC)C(=O)CSc1nnc2nnc3cc(Cl)ccc3n12	0	35	-14	59*
O=C(O)/C=C/C(=O)Nc1ccc2c(c1)C(=O)c1ccccc1C2=O	2	7	48*	-3
CCCNC(=O)N1C[C@@H](C)[C@H](OC)CN(C)C(=O)c2cc(NS(C)(=O)=O)ccc2OC[C@@H]1C	·	·	-1	·
O=C1CCCC(=O)N1c1ccc(O)cc1	0	12	·	-6
COc1cc(CNCc2c[nH]c3ccccc23)cc(OC)c1	-1	-3	1	78*
O=C(NCCCn1ccnc1)c1ccc(Cl)cc1[N+](=O)[O-]	0	19	·	8
O=C(Nc1ccc(Cl)c(Cl)c1)N[C@H]1CC[C@@H](CCNC(=O)c2ccc(F)cc2)O[C@H]1CO	·	·	3	·
OC(COc1ccc(F)cc1Cl)CN1CCC(Cc2ccccc2)CC1 (centres undefined)	-18	35	5	63*
Cc1ccc(C)c(-c2csc(NC(=O)c3cnccn3)n2)c1	-1	-5	·	93*
c1ccc(-c2noc(C3CCCCC3)n2)nc1	2	3	-17	-12
C[C@H]1CN([C@@H](C)CO)C(=O)c2cc(NC(=O)Nc3ccc(F)cc3)ccc2O[C@H]1CN(C)C(=O)Nc1cccc2ccccc12	·	·	7	·
c1ccc(CNc2c3ccccc3nc3ccccc23)cc1	20*	22	1	57*
SMILES	HIF act	AI-2 QS modul	ARNT TACC3 PPI	T cruzi inh
Cc1[nH]n(-c2nc(-c3ccccc3F)cc(=O)[nH]2)c(=O)c1CCO	0	22	45*	4
O=C(NC1CC1)C1CCN(S(=O)(=O)c2cc([N+](=O)[O-])ccc2Cl)CC1	·	·	-9	·
CC1(c2ccc(OC(F)F)cc2)NC(=O)N(CC(=O)Nc2ccc(OC(F)F)cc2)C1=O (centres undefined)	0	-93*	-1	5
CCC(=O)N1[C@H](CO)[C@@H](c2ccc(-c3cccc(F)c3)cc2)[C@@H]1CNC(C)=O	·	·	-10	·
C=CCN=c1scc(-c2ccco2)n1/N=C/c1ccc(O)c(O)c1O	2	-1	49*	-4
C[C@@H]1CN([C@@H](C)CO)C(=O)Cc2cc(NC(=O)Nc3ccc(F)cc3)ccc2O[C@@H]1CN(C)Cc1ccc(C(=O)O)cc1	·	·	1	·
COc1ccc(C(=O)NCCc2nc3cc([N+](=O)[O-])ccc3n2C)cc1	26*	17	-14	-13
Cc1nn2c(NCc3ccccn3)cc(C(C)C)nc2c1-c1ccccc1	0	·	3	54
CCN1[C@H](C(=O)N(C)C)[C@@H](CO)[C@@H]2Cn3c(ccc(/C=C/c4ccccc4)c3=O)[C@@H]21	·	·	0	·
O=C1CSC(=S)N1N=Cc1cccc2ccccc12	·	·	37	·
CCc1ccc(NCc2nc(-c3ccccc3)no2)cc1	0	-96*	2	3
COc1ccc(C#Cc2ccc([C@@H]3[C@H](CO)N4CCCCN(S(=O)(=O)c5cn(C)cn5)C[C@@H]34)cc2)cc1	·	·	5	·
COc1cc(OC)c2nc(C)c3c(c2c1)N(c1ccc(O)cc1)CC3	16*	6	5	83*
Cc1ccc(C)c(N(CC(=O)Nc2ccc(-c3nc4ccc(C)cc4s3)cc2)S(C)(=O)=O)c1	2	32	-9	65*
COc1cccc(S(=O)(=O)N[C@@H]2CC[C@H](CCn3cc(-c4ccccc4)nn3)O[C@H]2CO)c1	·	·	11	·
C[C@@H]1CN([C@H](C)CO)C(=O)c2cc(-c3ccccc3)cnc2O[C@@H]1CN(C)C(=O)c1ccccc1F	·	·	7	·
Cc1ccc(CCN=c2c([N+](=O)[O-])nn(-c3ccccc3)n2O)cc1	0	23	10	70*
O=C(N[C@@H]1CC[C@@H](CCNC(=O)C2CCOCC2)O[C@@H]1CO)c1ccccn1	·	·	-7	·
COC(=O)C[C@@H]1C[C@@H]2c3cc(NC(=O)Cc4ccncc4)ccc3O[C@@H]2[C@H](CO)O1	·	·	3	·
CN1C(=O)c2cc(NC(=O)C3CCCC3)ccc2OC[C@H]2O[C@H](CC(=O)Nc3ccccc3)CC[C@@H]21	·	·	9	·
O=C(NC(=S)Nc1ccc(F)c(Cl)c1)C1CC1	1	-78*	-1	-16
CCOCCCNC(=O)/C(C#N)=C/c1ccc([N+](=O)[O-])o1	1	-83*	-7	74*
COc1cccc(NC(=S)N(CCc2nc3cc(C)c(C)cc3[nH]2)Cc2cccnc2)c1	0	-2	0	-13
CC(C)Oc1ccc(CNCCC2(C(C)C)CCOC(C)(C)C2)cc1 (centres undefined)	0	13	-8	68*
COc1ccccc1NC(=O)CSc1nn2c(=O)c(C)nnc2s1	0	-8	·	-14
CCOc1cc(CNc2ccc(N3CCCC3)cc2)cc(Cl)c1OC	0	9	2	49

Screening data as filed in PubChem BioAssay.
